Source: ChEMBL document CHEMBL1681758, “Synthesis and in vitro anti-HSV-1 activity of a novel Hsp90 inhibitor BJ-B11” (Bioorg Med Chem Lett, 2011)
Calls of active or inactive are those of the source. The rule behind the calls is not given here.

What was measured:
[1] = Cytotoxicity against african green monkey Vero cells by MTT assay; assay type: cell-based; details: chlorocebus sabaeus
Outline: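 Vero cells; MTT viability read-out. CC50 taken as concentration reducing cell viability by 50%. Mean ± SD of three independent experiments.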

Human alphaherpesvirus 1 [2] = experiment: Antiviral activity against HSV1 infected in african green monkey Vero cells assessed as inhibition of viral replication by plaque reduction assay; assay type: functional, organism-based; details: Human alphaherpesvirus 1, Vero
Outline: (§1)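 Vero cells; plaque reduction assay at concentrations found non-cytotoxic by MTT. EC50 is the concentration inhibiting 50% of HSV replication. Mean ± SD of three independent experiments.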

Human alphaherpesvirus 2 [3] = experiment: Antiviral activity against HSV2 infected in african green monkey Vero cells assessed as inhibition of viral replication by plaque reduction assay; assay type: functional, organism-based; details: Human alphaherpesvirus 2, Vero; outline: as §1
[4] = Therapeutic index, ratio of CC50 for african green monkey Vero cells to EC50 for HSV1; assay type: cell-based; details: read-out: TI
Outline: (§2)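 TI calculated as CC50 (Vero, MTT) divided by EC50 (Vero, plaque reduction) for the respective HSV type.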

[5] = Therapeutic index, ratio of CC50 for african green monkey Vero cells to EC50 for HSV2; assay type: cell-based; details: read-out: TI; outline: as §2
Human alphaherpesvirus 1 [6] = experiment: Antiviral activity against HSV1 infected in african green monkey Vero cells assessed as reduction of UL54 expression at 1 uM after up to 24 hrs by RT-PCR analysis; assay type: functional, organism-based
Outline: (§3)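 Vero monolayer infected with HSV-1 (MOI = 1) with or without 1 µM compound. RNA extracted at 3, 6 and 12 hpi, reverse transcribed, and serially diluted cDNA used for real-time PCR of UL54, UL52 and UL27. Mean ± SD, n = 3; Student's t-test against untreated controls.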

Human alphaherpesvirus 1 [7] = experiment: Antiviral activity against HSV1 infected in african green monkey Vero cells assessed as reduction of UL52 expression at 1 uM after up to 24 hrs by RT-PCR analysis; assay type: functional, organism-based; outline: as §3
Human alphaherpesvirus 1 [8] = experiment: Antiviral activity against HSV1 infected in african green monkey Vero cells assessed as reduction of UL27 expression at 1 uM after up to 24 hrs by RT-PCR analysis; assay type: functional, organism-based; outline: as §3
Human alphaherpesvirus 1 [9] = experiment: Antiviral activity against HSV1 infected in african green monkey Vero cells assessed as inhibition of virus-induced cytopathic effect; assay type: functional, organism-based
Human alphaherpesvirus 2 [10] = experiment: Antiviral activity against HSV2 infected in african green monkey Vero cells assessed as inhibition of virus-induced cytopathic effect; assay type: functional, organism-based
Coxsackievirus B3 = experiment: Antiviral activity against Coxsackievirus B3 infected in african green monkey Vero cells assessed as inhibition of virus-induced cytopathic effect; assay type: functional, organism-based
Human orthopneumovirus = experiment: Antiviral activity against Human respiratory syncytial virus infected in african green monkey Vero cells assessed as inhibition of virus-induced cytopathic effect; assay type: functional, organism-based
Influenza A virus = experiment: Antiviral activity against Influenza A virus H1N1 infected in african green monkey Vero cells assessed as inhibition of virus-induced cytopathic effect; assay type: functional, organism-based
Human alphaherpesvirus 1 [11] = experiment: Antiviral activity against HSV1 infected in african green monkey Vero cells assessed as log reduction of viral yield at 1 uM treated after 9 hrs post infection by plaque assay; assay type: functional
Outline: (§4)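 HSV-1 at MOI = 1 in Vero cells, compound at 1 µM in time-of-addition and time-of-removal schedules. Cultures harvested at 24 hpi; virus yield titrated by plaque assay.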

Human alphaherpesvirus 1 [12] = experiment: Antiviral activity against HSV1 infected in african green monkey Vero cells assessed as log reduction of viral yield at 1 uM treated after 24 hrs post infection by plaque assay; assay type: functional; outline: as §4
Human alphaherpesvirus 1 [13] = experiment: Antiviral activity against HSV1 infected in african green monkey Vero cells assessed as log reduction of viral yield at 1 uM treated after 6 hrs post infection by plaque assay; assay type: functional; outline: as §4
Human alphaherpesvirus 1 [14] = experiment: Antiviral activity against HSV1 infected in african green monkey Vero cells assessed as log reduction of viral yield at 1 uM after drug washout by plaque assay; assay type: functional; outline: as §4
Human alphaherpesvirus 1 [15] = experiment: Antiviral activity against HSV1 infected in african green monkey Vero cells assessed as inhibition DNA synthesis at 1 uM after 24 hrs by RT-PCR analysis; assay type: functional, organism-based
Outline: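 Vero monolayer infected with HSV-1 (MOI = 1) with or without 1 µM compound. DNA extracted at 24 hpi; UL52 quantified by real-time PCR. Mean ± SD, n = 3; Student's t-test against untreated controls.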

SMILES: Nc1nc2c(ncn2COCCO)c(=O)[nH]1 [ACYCLOVIR]
- CC50 [1]: > 200000 nM
- EC50 (Human alphaherpesvirus 1 [2]): 1160 nM
- EC50 (Human alphaherpesvirus 2 [3]): 1720 nM
- selectivity ratio [4]: > 172
- selectivity ratio [5]: > 116
- Activity (Human alphaherpesvirus 1 [6]): inactive
- Activity (Human alphaherpesvirus 1 [7]): Active
- Activity (Human alphaherpesvirus 1 [8]): Active

SMILES: CC(=O)OC1CCC(Nc2cc(-n3nc(C)c4c3CC(C)(C)CC4=O)ccc2C(N)=O)CC1 (stereo unspecified)
- inhibition (Human alphaherpesvirus 1 [9]): Active
- inhibition (Human alphaherpesvirus 2 [10]): Active
- inhibition (Coxsackievirus B3): inactive
- inhibition (Human orthopneumovirus): inactive
- inhibition (Influenza A virus): inactive
- CC50 [1]: 35500 nM
- EC50 (Human alphaherpesvirus 1 [2]): 420 nM
- EC50 (Human alphaherpesvirus 2 [3]): 600 nM
- selectivity ratio [4]: 84.5
- selectivity ratio [5]: 59.2
- PFU/ml (Human alphaherpesvirus 1 [11]): 6.67
- PFU/ml (Human alphaherpesvirus 1 [12]): 7.09
- PFU/ml (Human alphaherpesvirus 1 [13]): 7.13
- PFU/ml (Human alphaherpesvirus 1 [14]): 6.14
- inhibition (Human alphaherpesvirus 1 [15]): Active
- Activity (Human alphaherpesvirus 1 [6]): inactive
- Activity (Human alphaherpesvirus 1 [7]): Active
- Activity (Human alphaherpesvirus 1 [8]): Active
